Laboratory results from ChEMBL document CHEMBL4725385, “Design and synthesis of β-strand-fixed peptides inhibiting aggregation of amyloid β-protein” (Bioorg Med Chem, 2020).
Active and inactive are the calls of the source. The calls are words filed in the database; no cut-off is given here. Peptide text beside a SMILES is read from it.

Key:
SH-SY5Y [1] = test: Neuroprotective activity against amyloid beta (1 to 42 residues) induced cytotoxicity in human SH-SY5Y cells assessed as cell viability at 10 uM after 48 hrs by MTT assay; type: functional, cell-based
Method in brief: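 SH-SY5Y cells (ATCC) were grown in DMEM/F-12 with 10% FBS and penicillin/streptomycin at 37 °C, 5% CO2. Cells were plated at 2.0 × 10^4 per well and pre-incubated for 24 h. HFIP-treated Aβ42 (final 1 µM) and compound (final 10 µM) were added, with 0.5% DMSO and 0.01% NH4OH final. After 48 h, MTT (5 mg/mL stock) was added for 4 h, then DMSO was used for solubilization. Mean ± SD, n = 3.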

[2] = molecular target: Amyloid-beta precursor protein (Homo sapiens) (UniProt P05067); test: Inhibition of HFIP-pretreated amyloid beta (1 to 42) (unknown origin) aggregation in PBS buffer at pH 7.4 at 40 uM incubated for 48 hrs by thioflavin-T fluorescence assay
Method in brief: (§1)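 Aβ42 pretreated with HFIP (1 mg/mL, 30 min RT, sonicated 5 min, dried to film), then diluted from 0.1% NH4OH stock to final 10 µM in PBS (50 mM sodium phosphate, 100 mM NaCl) with compound from DMSO stock (final 1% DMSO), pH 7.4. Incubated at 37 °C for 0–48 h. Aliquots were frozen at -80 °C, then mixed with 5.0 µM Th-T in 50 mM Gly-NaOH pH 8.5. Fluorescence read at ex 430/em 510 nm, buffer background subtracted; mean ± SD, n = 4.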

[3] = molecular target: Amyloid-beta precursor protein (Homo sapiens) (UniProt P05067); test: Inhibition of HFIP-pretreated amyloid beta (1 to 42) (unknown origin) aggregation in PBS buffer at pH 7.4 assessed as effect on fibril formation at 40 uM after 48 hrs by uranyl acetate staining based transmission electron microscopy
Method in brief: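 HFIP-treated Aβ42 (final 10 µM) was incubated with compound (final 40 µM) in PBS containing 1% DMSO, pH 7.4, at 37 °C for 48 h. Pellets were collected by centrifugation and resuspended in distilled water. They were left on formvar-coated copper grids for 5 min, negatively stained with 2% uranyl acetate and imaged by TEM.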

[4] = molecular target: Amyloid-beta precursor protein (Homo sapiens) (UniProt P05067); test: Inhibition of HFIP-pretreated amyloid beta (1 to 42) (unknown origin) aggregation in PBS buffer at pH 7.4 incubated for 48 hrs by thioflavin-T fluorescence assay; method in brief: as §1
SH-SY5Y [5] = test: Cytotoxicity against human SH-SY5Y cells assessed as reduction in cell viability at 10 uM measured after 48 hrs by MTT assay; type: cell-based

Amyloid-beta precursor protein (Homo sapiens), sequence (P05067 whole entry): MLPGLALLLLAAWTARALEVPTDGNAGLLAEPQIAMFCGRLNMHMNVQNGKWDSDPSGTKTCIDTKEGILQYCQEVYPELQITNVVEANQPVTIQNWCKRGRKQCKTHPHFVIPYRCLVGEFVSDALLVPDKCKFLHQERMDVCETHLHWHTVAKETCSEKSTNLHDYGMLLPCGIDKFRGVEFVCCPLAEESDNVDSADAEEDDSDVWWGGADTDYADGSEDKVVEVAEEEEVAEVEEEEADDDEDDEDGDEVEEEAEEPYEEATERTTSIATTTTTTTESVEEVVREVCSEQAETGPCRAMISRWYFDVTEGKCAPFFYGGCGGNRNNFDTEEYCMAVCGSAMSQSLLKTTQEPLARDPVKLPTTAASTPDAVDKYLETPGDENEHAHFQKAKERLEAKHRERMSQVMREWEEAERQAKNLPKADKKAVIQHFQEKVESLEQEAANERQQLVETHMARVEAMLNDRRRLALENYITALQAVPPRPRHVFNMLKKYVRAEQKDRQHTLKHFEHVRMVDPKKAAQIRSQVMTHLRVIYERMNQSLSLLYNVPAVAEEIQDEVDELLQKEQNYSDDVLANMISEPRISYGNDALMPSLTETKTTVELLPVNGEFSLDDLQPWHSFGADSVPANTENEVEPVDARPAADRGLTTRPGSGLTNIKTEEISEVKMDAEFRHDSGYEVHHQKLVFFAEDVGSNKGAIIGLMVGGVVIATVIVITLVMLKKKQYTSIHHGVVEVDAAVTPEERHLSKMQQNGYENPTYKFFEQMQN

O=C(O)C[C@H](NC(=O)[C@@H]1C/C=C/COc2ccc(cc2)C[C@H](NC(=O)[C@@H]2CCCN2)C(=O)N[C@@H](Cc2ccccc2)C(=O)N1)C(=O)O
Activity (SH-SY5Y [1]): inactive | inhibition [2]: Active | inhibition [3]: inactive

CC(C)C[C@H](N)C(=O)N1CCC[C@H]1C(=O)N[C@@H](Cc1ccccc1)C(=O)N[C@@H](Cc1ccccc1)C(=O)O (H-LPFF-OH)
inhibition [2]: inactive

C[C@H](NC(=O)[C@@H]1C/C=C/COc2ccc(cc2)C[C@H](NC(=O)[C@@H]2CCCN2)C(=O)N[C@@H](Cc2ccccc2)C(=O)N1)C(=O)O
Activity (SH-SY5Y [1]): inactive | inhibition [2]: Active | inhibition [3]: inactive

CC(C)[C@@H]1NC(=O)[C@@H](N)C/C=C/COc2ccc(cc2)C[C@@H](C(=O)N[C@@H](Cc2ccccc2)C(=O)N[C@@H](C)C(=O)O)NC1=O
Activity (SH-SY5Y [1]): inactive | inhibition [2]: inactive | inhibition [3]: inactive

CC(C)C[C@H](N)C(=O)N[C@H]1Cc2ccc(cc2)OC/C=C/C[C@@H](C(=O)N[C@@H](C)C(=O)O)NC(=O)[C@H](Cc2ccccc2)NC1=O
Activity (SH-SY5Y [1]): inactive | inhibition [4]: Dose-dependent effect | inhibition [3]: inactive

COC(=O)[C@@H]1C/C=C/COc2ccc(cc2)C[C@H](NC(=O)OC(C)(C)C)C(=O)N[C@@H](CC(C)C)C(=O)N1
inhibition [2]: inactive

CC(C)C[C@H](N)C(=O)N[C@H]1C/C=C/COc2ccc(cc2)C[C@@H](C(=O)N[C@@H](C)C(=O)O)NC(=O)[C@H](Cc2ccccc2)NC1=O
Activity (SH-SY5Y [1]): inactive | Activity (SH-SY5Y [5]): Toxic | inhibition [4]: Dose-dependent effect | inhibition [3]: inactive

CC(C)C[C@H](N)C(=O)N[C@H]1Cc2ccc(cc2)OC/C=C/C[C@@H](C(=O)N[C@@H](CC(=O)O)C(=O)O)NC(=O)[C@H](Cc2ccccc2)NC1=O
Activity (SH-SY5Y [1]): inactive | inhibition [2]: Active | inhibition [3]: inactive

CC(C)C[C@H](N)C(=O)N[C@H](C(=O)N[C@H]1Cc2ccc(cc2)OC/C=C/C[C@@H](C(=O)O)NC(=O)[C@H](Cc2ccccc2)NC1=O)C(C)C
Activity (SH-SY5Y [1]): inactive | inhibition [2]: inactive | inhibition [3]: inactive
